The values below come from ChEMBL document CHEMBL1124443, “2'-Fluorinated isonucleosides. 1. Synthesis and biological activity of some methyl 2'-deoxy-2'-fluoro-2'-pyrimidinyl-D-arabinopyranosides” (J Med Chem, 1989).

For data set [1], the species on record is Mus musculus. Kind of data set: Weight loss in mice treated with compound at 50 mkdx5. It counts as functional. Put shortly:
(§1)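 Female DBA/2 mice (19–20 g) bearing ip L1210 leukemia (10^6 cells, day 0) were dosed ip daily for 5 consecutive days starting on day 1. Mice were weighed daily, and weight loss was recorded as body weight in g.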

The species named for data set [2] is Mus musculus. Description: Weight loss in mice treated with compound at 100 mkdx5. It counts as functional. An outline of the steps: as §1
Data set [3] in a line: Therapeutic effect of compound (25 mkdx3) on mice with L1210/5-FU leukemia; No effect. The note with it: mouse.
For data set [4], the system named is Mus musculus. Description: Percent increase in life span of leukemic mice administered, with compound at 25 mkdx3, on days 1,3,6. It counts as functional. Put shortly: (§2)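 L1210 cells (10^6) were implanted ip on day 0 in female DBA/2 mice. Dosing was 5 or 25 mg/kg/day on days 1, 3 and 6 (3 doses). Daily survival monitoring; % increase in life span versus untreated controls.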

The subject of data set [5] is Mus musculus. Description: Percent increase in life span of leukemic mice administered, with compound at 5 mkdx3, on days 1,3,6. The format is functional. Put shortly: as §2
The species entered for data set [6] is Mus musculus. Kind of data set: Weight loss in mice treated with compound at 200 mkdx5. It counts as functional. Put shortly:
as §1

Data set [7] concerns Mus musculus. Kind of data set: Percent increase in life span of leukemic mice administered, with compound at 100 mg/kgx5, intraperitoneally. The settings on record: ip, route intraperitoneal. It counts as functional. Put shortly: (§3)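 Female DBA/2 mice (19–20 g) received 10^6 L1210 cells ip on day 0. Drug was given ip once daily for 5 consecutive days starting day 1. Survival was monitored daily. % ILS was derived from mean survival versus untreated mice.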

Data set [8] has as its system Mus musculus. Description: Percent increase in life span of leukemic mice administered, with compound at 50 mg/kgx5, intraperitoneally. The format is functional. The settings on record: ip, route intraperitoneal. Put shortly:
as §3

As usually defined, the ILS is how much longer treated animals lived than controls. `O=c1[nH]cc(F)c(=O)[nH]1` [FLUOROURACIL]: the Weight loss in the data set filed under Mus musculus [1], in the data set listed under Mus musculus [2] and in the data set listed under Mus musculus [6] was 14 g in each case. Besides, the results for the ILS entry (in data set [3]; in the data set with Mus musculus [4]; in the data set on Mus musculus [5]) were “No effect”, 88% and 41%, respectively.
For the compound `Nc1ccn([C@@H]2O[C@H](CO)[C@@H](O)[C@@H]2O)c(=O)n1` [CYTARABINE], the ILS at 100 mg/kg in the data set on Mus musculus [7] worked out at 126%. Moreover, in the data set on Mus musculus [8], the ILS at 50 mg/kg came out at 104%.
